Active and inactive are the calls of the source. The calls are words filed in the database; no cut-off is given here.
How the values were obtained:
[1] = Cmax in Beagle dog at 2.5 mg/kg, po; assay type: ADME, organism-based, Canis lupus familiaris; set-up: dose 2.5 mg/kg, route oral; settings: in vivo
[2] = test system: Salmonella typhi; experiment: Mutagenicity against Salmonella typhi by miniAmes test upto 2 mg/well; assay type: functional, organism-based; settings: Salmonella enterica subsp. enterica serovar Typhi
[3] = test system: Canis familiaris; experiment: Hemodynamic activity in dog upto 28 ug/ml, iv; assay type: functional, organism-based; settings: Canis lupus familiaris
Procedure, shortened: (§1)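 Hemodynamic and electrocardiographic profile recorded in anesthetized rats or dogs given the drug intravenously, at plasma concentrations up to 28 µg/mL.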

[4] = Half life in Beagle dog at 2.5 mg/kg, po; assay type: ADME, organism-based, Canis lupus familiaris; set-up: dose 2.5 mg/kg, route oral; settings: in vivo
[5] = test system: Rattus norvegicus; experiment: Hemodynamic activity in rat upto 28 ug/ml, iv; assay type: functional, organism-based; procedure, shortened: as §1
[6] = Half life in Sprague-Dawley rat at 5 mg/kg, iv; assay type: ADME, organism-based; set-up: dose 5 mg/kg, route intravenous; settings: in vivo
[7] = AUC in Sprague-Dawley rat at 5 mg/kg, po; assay type: ADME, organism-based; set-up: dose 5 mg/kg, route oral; settings: plasma
[8] = Tmax in Sprague-Dawley rat at 5 mg/kg, po; assay type: ADME, organism-based; set-up: dose 5 mg/kg, route oral; settings: in vivo
[9] = Oral bioavailability in cynomolgus monkey at 2.5 mg/kg, po; assay type: ADME, organism-based, Macaca fascicularis; settings: in vivo
[10] = Tmax in cynomolgus monkey at 2.5 mg/kg, po; assay type: ADME, organism-based, Macaca fascicularis; set-up: dose 2.5 mg/kg, route oral; settings: in vivo
[11] = target: Dipeptidyl peptidase 2 (Homo sapiens, UniProt Q9UHL4); experiment: Inhibition of DPP7
[12] = species on record: Rattus norvegicus; experiment: Reduction in postprandial glucose excursion in Zucker rat measured as AUC glucose (0-240 min); assay type: functional, organism-based; set-up: time < 4 hr
Procedure, shortened: (§2)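 Female ZDF rats, 10 weeks old, fasted overnight, then dosed orally with vehicle or drug. Four hours after dosing (t = 0) they had free access for 4 h to a liquid mixed meal (Ensure). Plasma was sampled for drug level, active GLP-1, insulin, glucagon and glucose.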

[13] = Volume of distribution in terminal phase in Beagle dog at 2.5 mg/kg, iv; assay type: ADME, organism-based, Canis lupus familiaris; set-up: dose 2.5 mg/kg, route intravenous; settings: in vivo, read-out: Vbeta
[14] = target: Cytochrome P450 2C9 (Homo sapiens, UniProt P11712); experiment: Inhibition of CYP2C9; assay type: ADME
Sequence of Cytochrome P450 2C9 (P11712 whole entry): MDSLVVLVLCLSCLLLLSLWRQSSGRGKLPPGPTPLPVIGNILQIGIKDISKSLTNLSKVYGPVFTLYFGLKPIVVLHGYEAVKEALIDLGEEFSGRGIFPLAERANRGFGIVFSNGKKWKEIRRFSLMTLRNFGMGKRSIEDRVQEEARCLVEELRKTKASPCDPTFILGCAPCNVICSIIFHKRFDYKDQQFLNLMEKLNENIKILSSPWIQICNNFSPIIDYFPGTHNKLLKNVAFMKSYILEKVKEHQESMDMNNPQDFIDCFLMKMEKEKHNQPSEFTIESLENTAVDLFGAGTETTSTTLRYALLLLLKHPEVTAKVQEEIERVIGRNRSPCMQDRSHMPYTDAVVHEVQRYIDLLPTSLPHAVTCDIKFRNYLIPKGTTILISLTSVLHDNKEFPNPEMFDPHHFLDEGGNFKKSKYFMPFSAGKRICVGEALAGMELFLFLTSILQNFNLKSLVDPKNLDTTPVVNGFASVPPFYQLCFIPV

[15] = AUC in cynomolgus monkey at 2.5 mg/kg, iv; assay type: ADME, organism-based, Macaca fascicularis; set-up: dose 2.5 mg/kg, route intravenous; settings: plasma
Procedure, shortened: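 Single intravenous dose. Plasma drug exposure is reported as area under the curve in µg-hr/mL. It is listed in the same table as T1/2, Vss, Vβ and plasma clearance (CLp).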

[16] = Volume of distribution in cynomolgus monkey at 2.5 mg/kg, iv; assay type: ADME, organism-based, Macaca fascicularis; set-up: dose 2.5 mg/kg, route intravenous; settings: in vivo, read-out: Vss
[17] = target: Dipeptidyl peptidase 9 (Homo sapiens, UniProt Q86TI2)
Sequence of Dipeptidyl peptidase 9 (Q86TI2 whole entry): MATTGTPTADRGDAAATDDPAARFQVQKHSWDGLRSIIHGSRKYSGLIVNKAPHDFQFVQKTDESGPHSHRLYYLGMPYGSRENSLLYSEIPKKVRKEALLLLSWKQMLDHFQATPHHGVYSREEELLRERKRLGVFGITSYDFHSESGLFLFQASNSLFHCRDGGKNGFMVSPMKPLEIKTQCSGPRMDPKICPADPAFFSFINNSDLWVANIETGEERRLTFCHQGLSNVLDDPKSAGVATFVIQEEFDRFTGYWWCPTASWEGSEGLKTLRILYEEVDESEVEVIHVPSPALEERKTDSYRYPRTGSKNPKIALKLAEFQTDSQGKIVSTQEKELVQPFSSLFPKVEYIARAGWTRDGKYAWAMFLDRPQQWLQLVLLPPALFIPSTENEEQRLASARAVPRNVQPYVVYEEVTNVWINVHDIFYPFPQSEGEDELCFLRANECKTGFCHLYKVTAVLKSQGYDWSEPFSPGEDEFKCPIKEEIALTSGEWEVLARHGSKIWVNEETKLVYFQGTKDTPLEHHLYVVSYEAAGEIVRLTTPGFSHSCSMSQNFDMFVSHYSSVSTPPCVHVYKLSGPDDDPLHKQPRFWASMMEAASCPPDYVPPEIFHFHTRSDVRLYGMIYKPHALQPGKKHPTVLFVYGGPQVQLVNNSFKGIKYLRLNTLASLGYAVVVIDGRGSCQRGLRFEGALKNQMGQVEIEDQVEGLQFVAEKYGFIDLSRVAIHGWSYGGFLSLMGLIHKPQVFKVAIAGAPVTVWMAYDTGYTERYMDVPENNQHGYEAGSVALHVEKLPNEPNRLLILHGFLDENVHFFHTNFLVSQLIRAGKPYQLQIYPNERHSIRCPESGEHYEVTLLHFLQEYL

[18] = target: T1, Prolyl endopeptidase (Homo sapiens, UniProt P48147); experiment: Inhibition of POP
T1 sequence (P48147 whole entry): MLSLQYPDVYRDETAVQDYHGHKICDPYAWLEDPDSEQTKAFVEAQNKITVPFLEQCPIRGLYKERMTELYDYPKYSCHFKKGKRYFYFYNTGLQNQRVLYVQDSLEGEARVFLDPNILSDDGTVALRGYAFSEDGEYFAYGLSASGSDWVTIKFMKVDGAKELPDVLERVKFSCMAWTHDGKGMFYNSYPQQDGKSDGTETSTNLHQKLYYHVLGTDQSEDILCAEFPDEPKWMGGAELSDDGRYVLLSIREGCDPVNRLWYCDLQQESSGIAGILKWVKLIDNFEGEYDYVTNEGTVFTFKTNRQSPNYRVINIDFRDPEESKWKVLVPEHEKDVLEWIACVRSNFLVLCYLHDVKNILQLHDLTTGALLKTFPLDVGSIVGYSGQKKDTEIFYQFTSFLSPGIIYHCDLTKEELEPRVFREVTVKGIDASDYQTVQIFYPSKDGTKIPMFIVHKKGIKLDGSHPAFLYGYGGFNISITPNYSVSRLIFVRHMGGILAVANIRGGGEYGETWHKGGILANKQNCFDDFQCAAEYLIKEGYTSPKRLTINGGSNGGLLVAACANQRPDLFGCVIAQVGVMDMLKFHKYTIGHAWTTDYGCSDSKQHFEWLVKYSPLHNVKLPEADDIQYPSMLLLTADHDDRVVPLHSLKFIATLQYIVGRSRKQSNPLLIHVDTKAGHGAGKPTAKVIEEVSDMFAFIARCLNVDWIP

[19] = target: Dipeptidyl peptidase 8 (Homo sapiens, UniProt Q6V1X1)
Sequence of Dipeptidyl peptidase 8 (Q6V1X1 whole entry): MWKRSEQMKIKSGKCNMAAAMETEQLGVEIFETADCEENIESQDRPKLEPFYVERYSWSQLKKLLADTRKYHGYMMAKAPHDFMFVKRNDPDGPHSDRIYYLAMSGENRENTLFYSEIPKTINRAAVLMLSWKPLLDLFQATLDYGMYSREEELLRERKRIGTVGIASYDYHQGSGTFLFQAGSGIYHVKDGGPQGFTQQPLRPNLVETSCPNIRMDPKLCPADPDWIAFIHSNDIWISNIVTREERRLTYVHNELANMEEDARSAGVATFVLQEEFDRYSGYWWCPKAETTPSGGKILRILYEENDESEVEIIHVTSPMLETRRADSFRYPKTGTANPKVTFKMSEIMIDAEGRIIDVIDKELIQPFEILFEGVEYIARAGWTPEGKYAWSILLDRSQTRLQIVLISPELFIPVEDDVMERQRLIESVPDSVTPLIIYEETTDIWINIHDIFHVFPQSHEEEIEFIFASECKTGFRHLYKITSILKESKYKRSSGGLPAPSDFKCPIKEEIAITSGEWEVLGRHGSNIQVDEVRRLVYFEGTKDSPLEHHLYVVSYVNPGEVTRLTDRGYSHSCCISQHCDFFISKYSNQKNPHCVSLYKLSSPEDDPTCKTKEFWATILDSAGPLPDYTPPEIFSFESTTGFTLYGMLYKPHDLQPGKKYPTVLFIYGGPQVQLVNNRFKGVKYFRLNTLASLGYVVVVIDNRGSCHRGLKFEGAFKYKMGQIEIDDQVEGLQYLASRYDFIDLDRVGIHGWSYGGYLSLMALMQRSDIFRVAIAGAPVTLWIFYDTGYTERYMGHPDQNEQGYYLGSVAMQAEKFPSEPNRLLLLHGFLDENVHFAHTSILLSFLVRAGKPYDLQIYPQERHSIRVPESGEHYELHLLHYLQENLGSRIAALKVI

[20] = species on record: Rattus norvegicus; experiment: Increase in insulin level in Zucker rat after 10 mins relative to control; assay type: functional; procedure, shortened: as §2
[21] = Oral bioavailability in Sprague-Dawley rat at 5 mg/kg, po; assay type: ADME, organism-based; settings: in vivo
[22] = AUC in cynomolgus monkey at 2.5 mg/kg, po; assay type: ADME, organism-based, Macaca fascicularis; set-up: dose 2.5 mg/kg, route oral; settings: plasma
[23] = AUC in Beagle dog at 2.5 mg/kg, po; assay type: ADME, organism-based, Canis lupus familiaris; set-up: dose 2.5 mg/kg, route oral; settings: plasma
[24] = Cmax in cynomolgus monkey at 2.5 mg/kg, po; assay type: ADME, organism-based, Macaca fascicularis; set-up: dose 2.5 mg/kg, route oral; settings: in vivo
[25] = target: T2, Prolyl endopeptidase FAP (Homo sapiens, UniProt Q12884); experiment: Inhibition of FAPalpha
T2 sequence (Q12884 whole entry): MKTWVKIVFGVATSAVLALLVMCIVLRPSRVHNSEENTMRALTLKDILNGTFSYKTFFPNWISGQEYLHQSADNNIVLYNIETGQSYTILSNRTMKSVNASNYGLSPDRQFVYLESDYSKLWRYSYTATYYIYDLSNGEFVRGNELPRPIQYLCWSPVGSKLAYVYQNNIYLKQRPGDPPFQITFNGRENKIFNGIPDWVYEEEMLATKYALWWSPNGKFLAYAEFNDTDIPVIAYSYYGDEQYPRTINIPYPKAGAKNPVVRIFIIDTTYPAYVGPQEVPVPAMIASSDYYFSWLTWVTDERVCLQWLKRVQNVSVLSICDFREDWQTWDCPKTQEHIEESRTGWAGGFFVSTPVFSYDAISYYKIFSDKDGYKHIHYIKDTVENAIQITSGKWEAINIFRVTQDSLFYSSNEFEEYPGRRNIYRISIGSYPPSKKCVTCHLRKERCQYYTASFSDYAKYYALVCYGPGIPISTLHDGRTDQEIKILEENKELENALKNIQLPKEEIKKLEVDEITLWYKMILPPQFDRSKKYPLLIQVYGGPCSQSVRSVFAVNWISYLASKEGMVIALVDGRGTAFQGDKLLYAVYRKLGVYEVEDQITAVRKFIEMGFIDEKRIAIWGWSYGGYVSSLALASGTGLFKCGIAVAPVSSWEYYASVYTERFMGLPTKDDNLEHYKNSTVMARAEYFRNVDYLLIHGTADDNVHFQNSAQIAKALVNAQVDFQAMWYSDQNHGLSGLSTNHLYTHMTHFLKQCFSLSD

[26] = species on record: Rattus norvegicus; experiment: Reduction in postprandial glucose excursion in Zucker rat measured as AUC glucose (0-240 min) relative to control; assay type: functional; set-up: scale not given: the % may be the effect or the level left; procedure, shortened: as §2
[27] = Half life in cynomolgus monkey at 2.5 mg/kg, iv; assay type: ADME, organism-based, Macaca fascicularis; set-up: dose 2.5 mg/kg, route intravenous; settings: in vivo

Question: Which Cmax [1] does the source give for `C#C[C@H]1CC[C@@H](C#N)N1C(=O)CNC1(C)CCN(c2cc(C(=O)O)ccn2)CC1` here?
Answer: 300 ng/mL

Question: And the Activity [2]?
Answer: inactive

Question: What about the Activity [3] of the same compound?
Answer: Active

Question: And the half-life [4]?
Answer: 5.3 h

Question: And the Activity [5]?
Answer: Active

Question: What about the half-life [6] of the same compound?
Answer: 6.8 h

Question: And the AUC [7]?
Answer: 2100 ng·h/mL

Question: What about the Tmax [8] of the same compound?
Answer: 4.7 h

Question: What about the bioavailability [9] of the same compound?
Answer: 11.2%

Question: What about the Tmax [10] of the same compound?
Answer: 2.7 h

Question: And the Ki [11]?
Answer: > 30 µM

Question: And the AUC [12]?
Answer: 12500 mg/dL·min

Question: And the Vd [13]?
Answer: 8.5 L/kg

Question: What about the IC50 [14] of the same compound?
Answer: > 30 µM

Question: What about the AUC [15] of the same compound?
Answer: 5200 ng·h/mL

Question: And the Vd [16]?
Answer: 0.3 L/kg

Question: What about the Ki [17] of the same compound?
Answer: > 30 µM

Question: And the Ki [18]?
Answer: > 30 µM

Question: What about the Ki [19] of the same compound?
Answer: > 30 µM

Question: What about the Activity [20] of the same compound?
Answer: 60%

Question: And the bioavailability [21]?
Answer: 28%

Question: And the AUC [22]?
Answer: 580 ng·h/mL

Question: And the AUC [23]?
Answer: 970 ng·h/mL

Question: And the Cmax [24]?
Answer: 140 ng/mL

Question: And the Ki [25]?
Answer: > 30 µM

Question: And the Activity [26]?
Answer: 50%

Question: What about the half-life [27] of the same compound?
Answer: 1.7 h

Source: ChEMBL document CHEMBL1137403, “Discovery of 2-[4-{{2-(2S,5R)-2-cyano-5-ethynyl-1-pyrrolidinyl]-2-oxoethyl]amino]- 4-methyl-1-piperidinyl]-4-pyridinecarboxylic acid (ABT-279): a very potent, selective, effective, and well-tolerated inhibitor of dipeptidyl peptidase-IV, useful for the treatment of diabetes” (J Med Chem, 2006)
